# Compounds with a hit are over-represented: about 2.2% of the library has one in this group of screens.
# HCV core dimer – inhibitors of HCV core protein dimerization, primary screen, biochemical, TR-FRET, high-throughput; TR-FRET GST/Flag-core106 dimerization, 1536-well; inhibition, % at 5 µM; actives 0.33% (n = 300,000); AID 1899, 2009;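 active = inhibition above the mean of all tested compounds plus 3 SD, set per screening campaign, cut at about 45% in these data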
#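 Assay system: tagged HCV core106 pair (GST and Flag); medium: KF-containing HEPES buffer, pH 7.45, DTT, CHAPS, BSA; also added: Eu donor and XL665 acceptor anti-tag antibodies; dosing: 5 µM single dose; timing: compound-protein-antibody incubation 4 h at 22.5 °C; signal: TR-FRET 671 and 617 nm emission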
# DAGLB inh – DAGLB lipase inhibitors, primary screen, biochemical, fluorescence, HTS; inhibition, % at 5.17 µM; actives 0.059% (n = 340,000); HEK293T DAGLB membrane lysate, EnzChek fluorogenic substrate; in the data active = inhibition above about 34%;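 also: 0% = enzyme with vehicle and 100% = wells lacking enzyme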
# Target sequence (Q8NCG7 whole entry, looked up): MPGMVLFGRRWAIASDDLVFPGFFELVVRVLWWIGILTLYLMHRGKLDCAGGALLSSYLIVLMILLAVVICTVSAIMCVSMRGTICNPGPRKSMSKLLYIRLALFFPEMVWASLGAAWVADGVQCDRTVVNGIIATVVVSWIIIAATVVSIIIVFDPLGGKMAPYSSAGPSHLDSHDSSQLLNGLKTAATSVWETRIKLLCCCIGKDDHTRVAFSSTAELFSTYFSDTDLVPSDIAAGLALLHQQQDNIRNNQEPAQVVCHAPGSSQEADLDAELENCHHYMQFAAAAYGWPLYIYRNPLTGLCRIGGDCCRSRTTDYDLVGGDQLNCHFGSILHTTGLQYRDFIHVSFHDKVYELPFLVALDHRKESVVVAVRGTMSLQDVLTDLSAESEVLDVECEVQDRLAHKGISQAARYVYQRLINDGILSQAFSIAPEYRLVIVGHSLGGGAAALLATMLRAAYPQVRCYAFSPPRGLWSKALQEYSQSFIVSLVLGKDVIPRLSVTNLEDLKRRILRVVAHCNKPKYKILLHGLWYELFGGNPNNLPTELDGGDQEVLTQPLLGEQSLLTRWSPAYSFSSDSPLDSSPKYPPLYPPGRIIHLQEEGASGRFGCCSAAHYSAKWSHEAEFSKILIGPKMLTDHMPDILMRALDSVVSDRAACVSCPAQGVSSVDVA
# GRK2 inh – compounds blocking aptamer binding on GRK2 – biochemical, human GRK2, bead flow cytometry, HTS, primary screen; Beta-adrenergic receptor kinase 1 (Homo sapiens), P25098; FAM-aptamer displacement from GRK2; inhibition of aptamer binding, % at 10 µM; actives 0.59% (n = 330,000); AID 488847, 2010;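 active = inhibition of aptamer binding above 40%, roughly 3 SD of noise, on plates passing a quality check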;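 also: median bead fluorescence of bound FAM aptamer so fluorescent compounds give negative values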
# HCV NS3 hel inh – inhibitors of HCV NS3 helicase, primary screen, biochemical, Cy5 molecular beacon fluorescence | NS3 helicase DNA unwinding | inhibition, % at 10.9 µM | actives 0.56% (n = 290,000) | AID 1800, 2009;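 active = inhibition above the mean of all tested compounds plus 3 SD, set per campaign, cut at about 35% in these data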;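 also: 0% = DMSO wells and 100% = thioflavine S control wells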
#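 Assay system – hepatitis C virus NS3 helicase domain fragment enzyme · Buffer or medium – MOPS pH 6.5, MgCl2, DTT, Tween20, BSA · Reagent – Cy5/quencher beacon DNA duplex and ATP to start · Compound – single 10.9 µM dose · Timing – 1 h at 25 °C · Technique – Cy5 beacon fluorescence read at start and 1 h · Measure – % inhibition of unwinding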
# GPR7 antagonist – GPR7 receptor antagonists, primary screen, cell-based, fluorescence, single concentration. GPR7-expressing cells, fluorescence antagonist assay. inhibition, % at 4.4 µM. actives 1.1% (n = 290,000). AID 1861, 2009; in the data active = inhibition above about 16%, passing the limit was not always enough;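 also: cells stimulated with the agonist NPW; 0% = agonist with vehicle and 100% = vehicle without agonist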
# DNA FID counter-1 – compounds displacing fluorescent DNA intercalator, primary screen, artefact control for HCV NS3 helicase inhibitor project, biochemical, FID fluorescence. DNA fluorescent intercalator displacement. AID 1845, 2009. actives 0.17% (n = 290,000). inhibition, % at 7.9 µM;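 also: 0% = vehicle and 100% = reference compound; higher means more ethidium bromide displaced from hairpin DNA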
# NS3 helicase cf – HCV NS3 helicase inhibitors, retest, confirmation, biochemical, Cy5 molecular beacon fluorescence, triplicate; actives 31% (n = 1,600); shares compounds with HCV NS3 hel inh; NS3 helicase DNA unwinding; inhibition, % at 10.9 µM; AID 1943, 2009;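 active = inhibition above the mean of all tested compounds plus 3 SD, cutoff set per campaign, cut at about 36% in these data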
# DNA FID counter-2 – compounds displacing fluorescent DNA intercalator, artefact control for HCV NS3 helicase inhibitor project, biochemical, FID fluorescence, triplicate; DNA fluorescent intercalator displacement; inhibition, % at 7.9 µM; actives 4% (n = 1,600); shares compounds with HCV NS3 hel inh; AID 1945, 2009;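 also: 0% = vehicle and 100% = reference compound; higher means more displacement of ethidium bromide from the DNA hairpin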
# * marks the source's active call; other numbers are inactive results; . = no result shown. Rule as the data show it, unless noted: active = inhibition above about 37%; inactive = the rest.
SMILES,HCV core dimer,DAGLB inh,GRK2 inh,HCV NS3 hel inh,GPR7 antagonist,DNA FID counter-1,NS3 helicase cf,DNA FID counter-2
Cc1cc(/C=C2/C(=O)N(C)C(=S)N2C)c(C)n1C1CC1,11,1,1,6,-6,-2,.,.
O=[N+]([O-])c1ccc(N2CCCC2)nc1,1,.,0,10,-2,0,.,.
CCCCCCCCCC1(CC(=O)OCC)SCCN1C(N)=O (stereo unspecified),.,-6,.,.,.,.,.,.
O=C(N/N=C/c1cc(Cl)cc([N+](=O)[O-])c1O)c1ccc2c(c1)OCO2,-32,3,0,52*,-7,-4,-8,7
COc1ccccc1CCNC(=O)CSc1ccc(-c2cccs2)nn1,5,-2,1,45*,-6,-26,-10,-14
O=C(Cc1cc(C(=O)O)c2ccccc2n1)Nc1ccccc1,0,-1,0,6,-6,-6,.,.
O=C(/C=C/c1ccc(O)c([N+](=O)[O-])c1)c1ccc2ccccc2c1,17,26,1,-3,-17,-10,.,.
Cc1cc(/C=N/NC(=O)C(O)(c2ccccc2)c2ccccc2)c(C)n1-c1ccc(C(=O)O)cc1,10,-1,4,39*,6,-21,31,-24
CCCn1c(=S)[nH]c2cc(C(=O)N3CCN(C4CCCCC4)CC3)ccc2c1=O,-2,1,10,-5,-14,7,.,.
C=CCOc1ccc(C(=O)/C=C2/C(=O)Nc3ccccc32)cc1,13,5,12,-5,36,-4,.,.
Nc1nonc1-n1nnc(C(=O)N/N=C/c2ccoc2)c1-c1ccccc1,-4,2,0,5,-9,-11,.,.
C=COC(=O)c1sc2nc(C)cc(C)c2c1N,-2,0,0,-8,-12,-5,.,.
Cc1cc(C)c(-c2c(O)c3cccc4c3n(c2=O)CCC4)c(C)c1,-4,-2,0,40*,-18,-26,-16,-3
CSc1sccc1/C=C(/C#N)C(=O)c1ccco1,-1,15,7,38*,-3,-20,-37,10
Cc1c(CC(=O)O)c(=O)oc2cc(OCc3ccc(F)cc3Cl)ccc12,-1,6,0,48*,11,-28,51*,-12
CC1CCCCC1NC(=O)c1cccc(S(=O)(=O)N2CCN(Cc3ccccc3)CC2)c1 (stereo unspecified),5,-7,2,.,.,.,.,.
CCCOc1ccc(N2C(=O)CC(N3CCN(c4ccc([N+](=O)[O-])cc4)CC3)C2=O)cc1 (stereo unspecified),3,0,2,-27,-4,-21,.,.
O=C(COC(=O)c1n[nH]c2ccccc12)Nc1cccc(S(=O)(=O)N2CCOCC2)c1,.,-2,.,-4,1,-11,.,.
CN(C)c1ccc(NC(=O)Oc2ccccc2)cc1,-11,1,1,44*,5,-2,-5,0
Cc1ccc(NC2=C/C(=N/S(=O)(=O)c3cccs3)c3ccccc3C2=O)cc1,25,11,0,15,8,4,.,.
CC1CCc2c(sc(/N=C/c3ccco3)c2C(N)=O)C1 (stereo unspecified),0,-3,1,37*,-15,-6,-4,1
O=C(Cc1cc(=O)[nH][nH]1)N/N=C/C=C/c1ccccc1,21,6,5,40*,3,-25,12,-22
O=S(=O)(Cc1noc(-c2ccc(Cl)cc2)n1)Cc1ccco1,0,.,7,52*,-7,-17,-11,0
CCN1CCN(c2oc(-c3ccccc3C)nc2S(=O)(=O)c2ccccc2)CC1,.,-4,.,.,.,.,.,.
COc1cccc(/C=N/NC(=O)c2oc3nc(-c4ccccc4)cc(-c4ccco4)c3c2N)c1,13,-3,3,39*,-12,-19,2,-27
SMILES,HCV core dimer,DAGLB inh,GRK2 inh,HCV NS3 hel inh,GPR7 antagonist,DNA FID counter-1,NS3 helicase cf,DNA FID counter-2
COC(=O)C1=NN(C(=O)c2ccc(Cl)cc2)C(O)(c2ccccc2)C1 (stereo unspecified),-1,6,1,44*,7,-32,-6,-10
CCNS(=O)(=O)c1ccc(CCC(=O)O)cc1,-5,0,0,-3,-18,1,.,.
CC1(C)CC(=O)C2=C(C1)N(c1ccc(F)cc1)C(=O)C2(NC(=O)c1ccccc1)C(F)(F)F (stereo unspecified),-1,.,2,49*,-4,3,-7,10
CCOC(=O)C1=c2s/c(=C\c3ccncc3)c(=O)n2C(N)=C(C(=O)OC)C1c1ccncc1 (stereo unspecified),4,3,0,0,-16,-7,.,.
CCCCN(C(=O)c1cc(CN2C(=O)c3ccccc3C2=O)ccc1OC)c1c(N)n(CC(C)C)c(=O)[nH]c1=O,.,1,.,.,.,.,.,.
COc1ccc(OC)c(NC(=O)CN2C(=O)C3(OCCCO3)c3ccccc32)c1,2,-4,0,54*,0,-20,-2,-22
O=C(/C=C/c1ccco1)Nc1sc2c(c1C(=O)O)CCC2,-6,1,1,47*,13,-7,19,19
COc1ccc(C(=O)Nc2ccccc2C(=O)O)cc1Cl,-5,6,1,39*,6,-36,30,9
COc1ccc(N=C2NC(=O)/C(=C\c3ccco3)S2)cc1,25,-1,3,41*,-3,-15,-5,-6
O=C1NN(c2ccccc2)C(=O)/C1=C\c1ccccc1OCC(=O)N1CCOCC1,0,0,0,49*,-15,-23,-16,0
O=C(/C=C/c1ccco1)NC(=S)Nc1cccc(C(=O)O)c1,9,-2,29,52*,-9,-13,30,11
CCOc1ccccc1CNC(=O)c1ccc2c(c1)N(CC)CCS2,-11,-2,1,-6,-6,-33,.,.
O=C(O)c1ccccc1NS(=O)(=O)c1ccc(NN=Cc2cccc(Cl)c2)c([N+](=O)[O-])c1,.,17,2,.,.,.,.,.
CCCN(CCC)CCCNC(=O)c1ccc2c(c1)N(CC)C(=O)c1ccccc1S2=O (stereo unspecified),-5,0,4,-5,-11,10,.,.
C[C@@H]1CN([C@@H](C)CO)C(=O)CCCn2nncc2CO[C@H]1CN(C)Cc1ccccc1,.,1,.,.,.,.,.,.
C/C(=N\NC(=S)NCCc1ccccc1)c1ccc(O)cc1O,-17,3,0,50*,2,-3,12,12

# High-throughput results deposited in PubChem by several laboratories.
